Measured values reported in ChEMBL document CHEMBL1153560, “In vitro activities of doripenem and six comparator drugs against 423 aerobic and anaerobic bacterial isolates from infected diabetic foot wounds” (2008).

Columns and labels:
Type in all cases: functional
[1] = system: Clostridium perfringens; experiment: Antibacterial activity against Clostridium perfringens isolated from patient with diabetic foot infection after 44 to 48 hrs by agar dilution method
Summary of the method: (§1)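 Agar dilution per CLSI M11-A7. Twofold drug dilutions made on the test day and added to molten agar. Replicator-applied inoculum of 10^5 CFU/spot. Drug-free control plates inoculated before and after each drug set. Incubation at 37°C for 44 to 48 h, anaerobic chamber. MIC taken as the lowest concentration giving no growth or a marked change in growth versus controls.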

[2] = system: Anaerocolumna aminovalerica; experiment: Antibacterial activity against Clostridium aminovalericum isolated from patient with diabetic foot infection after 44 to 48 hrs by agar dilution method
Summary of the method: (§2)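 CLSI M11-A7 agar dilution: serial twofold drug dilutions made on the test day and added to molten agar. Spots of 10^5 CFU were applied by replicator, with drug-free control plates inoculated before and after each set. Incubation was 44 to 48 h at 37°C in an anaerobic chamber. MIC was the lowest concentration giving no growth or a marked change in growth versus controls.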

[3] = system: Enterocloster clostridioformis; experiment: Antibacterial activity against Clostridium clostridioforme isolated from patient with diabetic foot infection after 44 to 48 hrs by agar dilution method; summary of the method: as §2
[4] = system: [Clostridium] innocuum; experiment: Antibacterial activity against Clostridium innocuum isolated from patient with diabetic foot infection after 44 to 48 hrs by agar dilution method; summary of the method: as §2
[5] = system: Clostridium malenominatum; experiment: Antibacterial activity against Clostridium malenominatum isolated from patient with diabetic foot infection after 44 to 48 hrs by agar dilution method; summary of the method: as §2
[6] = system: Cutibacterium acnes; experiment: Antibacterial activity against Propionibacterium acnes isolated from patient with diabetic foot infection after 44 to 48 hrs by agar dilution method; summary of the method: as §2
[7] = system: Anaerococcus prevotii; experiment: Antibacterial activity against Anaerococcus prevotii isolated from patient with diabetic foot infection after 44 to 48 hrs by agar dilution method; summary of the method: as §2
[8] = system: Finegoldia magna; experiment: Antibacterial activity against Finegoldia magna isolated from patient with diabetic foot infection after 44 to 48 hrs by agar dilution method; summary of the method: as §2
[9] = system: Peptoniphilus asaccharolyticus; experiment: Antibacterial activity against Peptoniphilus asaccharolyticus isolated from patient with diabetic foot infection after 44 to 48 hrs by agar dilution method; summary of the method: as §2
[10] = system: Peptostreptococcus anaerobius; experiment: Antibacterial activity against Peptostreptococcus anaerobius isolated from patient with diabetic foot infection after 44 to 48 hrs by agar dilution method; summary of the method: as §2
[11] = system: Parvimonas micra; experiment: Antibacterial activity against Peptostreptococcus micros isolated from patient with diabetic foot infection after 44 to 48 hrs by agar dilution method; summary of the method: as §2
[12] = system: Bacteroides fragilis; experiment: Antibacterial activity against Bacteroides fragilis isolated from patient with diabetic foot infection after 44 to 48 hrs by agar dilution method; summary of the method: as §2
[13] = system: Bacteroides stercoris; experiment: Antibacterial activity against Bacteroides stercoris isolated from patient with diabetic foot infection after 44 to 48 hrs by agar dilution method; summary of the method: as §2
[14] = system: Bacteroides fragilis; experiment: Antibacterial activity against Bacteroides fragilis isolated from patient with diabetic foot infection assessed as percent resistant isolates after 44 to 48 hrs by agar dilution method; summary of the method: as §1
[15] = system: Bacteroides ovatus; experiment: Antibacterial activity against Bacteroides ovatus isolated from patient with diabetic foot infection assessed as percent resistant isolates after 44 to 48 hrs by agar dilution method; summary of the method: as §1
[16] = system: Bacteroides thetaiotaomicron; experiment: Antibacterial activity against Bacteroides thetaiotaomicron isolated from patient with diabetic foot infection assessed as percent resistant isolates after 44 to 48 hrs by agar dilution method; summary of the method: as §1
[17] = system: Bacteroides thetaiotaomicron; experiment: Antibacterial activity against Bacteroides thetaiotaomicron isolated from patient with diabetic foot infection after 44 to 48 hrs by agar dilution method; summary of the method: as §2
[18] = system: Bacteroides uniformis; experiment: Antibacterial activity against Bacteroides uniformis isolated from patient with diabetic foot infection after 44 to 48 hrs by agar dilution method; summary of the method: as §2
[19] = system: Phocaeicola vulgatus; experiment: Antibacterial activity against Bacteroides vulgatus isolated from patient with diabetic foot infection after 44 to 48 hrs by agar dilution method; summary of the method: as §2
[20] = system: Parabacteroides distasonis; experiment: Antibacterial activity against Parabacteroides distasonis isolated from patient with diabetic foot infection after 44 to 48 hrs by agar dilution method; summary of the method: as §2
[21] = system: Porphyromonas asaccharolytica; experiment: Antibacterial activity against Porphyromonas asaccharolyticus isolated from patient with diabetic foot infection after 44 to 48 hrs by agar dilution method; summary of the method: as §2
[22] = system: Porphyromonas somerae; experiment: Antibacterial activity against Porphyromonas somerae isolated from patient with diabetic foot infection after 44 to 48 hrs by agar dilution method; summary of the method: as §2
[23] = system: Bacteroides uniformis; experiment: Antibacterial activity against Bacteroides uniformis isolated from patient with diabetic foot infection assessed as percent resistant isolates after 44 to 48 hrs by agar dilution method; summary of the method: as §1
[24] = system: Parabacteroides merdae; experiment: Antibacterial activity against Parabacteroides merdae isolated from patient with diabetic foot infection assessed as percent resistant isolates after 44 to 48 hrs by agar dilution method; summary of the method: as §1
[25] = system: Porphyromonas asaccharolytica; experiment: Antibacterial activity against Porphyromonas asaccharolyticus isolated from patient with diabetic foot infection assessed as percent resistant isolates after 44 to 48 hrs by agar dilution method; summary of the method: as §1
[26] = system: Porphyromonas somerae; experiment: Antibacterial activity against Porphyromonas somerae isolated from patient with diabetic foot infection assessed as percent resistant isolates after 44 to 48 hrs by agar dilution method; summary of the method: as §1
[27] = system: Prevotella bivia; experiment: Antibacterial activity against Prevotella bivia isolated from patient with diabetic foot infection assessed as percent resistant isolates after 44 to 48 hrs by agar dilution method; summary of the method: as §1
[28] = system: Clostridium cadaveris; experiment: Antibacterial activity against Clostridium cadaveris isolated from patient with diabetic foot infection assessed as percent resistant isolates after 44 to 48 hrs by agar dilution method; summary of the method: as §1
[29] = system: Enterocloster clostridioformis; experiment: Antibacterial activity against Clostridium clostridioforme isolated from patient with diabetic foot infection assessed as percent resistant isolates after 44 to 48 hrs by agar dilution method; summary of the method: as §1
[30] = system: [Clostridium] innocuum; experiment: Antibacterial activity against Clostridium innocuum isolated from patient with diabetic foot infection assessed as percent resistant isolates after 44 to 48 hrs by agar dilution method; summary of the method: as §1
[31] = system: Clostridium malenominatum; experiment: Antibacterial activity against Clostridium malenominatum isolated from patient with diabetic foot infection assessed as percent resistant isolates after 44 to 48 hrs by agar dilution method; summary of the method: as §1
[32] = system: Anaerococcus prevotii; experiment: Antibacterial activity against Anaerococcus prevotii isolated from patient with diabetic foot infection assessed as percent resistant isolates after 44 to 48 hrs by agar dilution method; summary of the method: as §1
[33] = system: Anaerococcus tetradius; experiment: Antibacterial activity against Anaerococcus tetradius isolated from patient with diabetic foot infection assessed as percent resistant isolates after 44 to 48 hrs by agar dilution method; summary of the method: as §1
[34] = system: Finegoldia magna; experiment: Antibacterial activity against Finegoldia magna isolated from patient with diabetic foot infection assessed as percent resistant isolates after 44 to 48 hrs by agar dilution method; summary of the method: as §1
[35] = system: Peptostreptococcus anaerobius; experiment: Antibacterial activity against Peptostreptococcus anaerobius isolated from patient with diabetic foot infection assessed as percent resistant isolates after 44 to 48 hrs by agar dilution method; summary of the method: as §1
[36] = system: Parvimonas micra; experiment: Antibacterial activity against Peptostreptococcus micros isolated from patient with diabetic foot infection assessed as percent resistant isolates after 44 to 48 hrs by agar dilution method; summary of the method: as §1
[37] = system: Anaerococcus vaginalis; experiment: Antibacterial activity against Anaerococcus vaginalis isolated from patient with diabetic foot infection after 44 to 48 hrs by agar dilution method; summary of the method: as §2

Cc1ncc([N+](=O)[O-])n1CCO [METRONIDAZOLE]
0.25 µg/mL: MIC90 [2] | MIC90 [3] | MIC90 [4] | MIC90 [5] | MIC50 [10] | MIC50 [11] | MIC90 [21] | MIC90 [22]
0.05 µg/mL: MIC50 [21] | MIC50 [22]
0.5 µg/mL: MIC50 [7] | MIC50 [8] | MIC50 [9] | MIC50 [12] | MIC50 [13] | MIC50 [17] | MIC50 [18] | MIC50 [19] | MIC50 [20] | MIC50 [37]
> 32 µg/mL: MIC50 [6] | MIC90 [6]
2 µg/mL: MIC90 [9]
0.125 µg/mL: MIC50 [2] | MIC50 [3] | MIC50 [4] | MIC50 [5]
0%: Activity [14] | Activity [15] | Activity [16] | Activity [23] | Activity [24] | Activity [25] | Activity [26] | Activity [27] | Activity [28] | Activity [29] | Activity [30] | Activity [31] | Activity [32] | Activity [33] | Activity [34] | Activity [35] | Activity [36]
1 µg/mL: MIC50 [1] | MIC90 [1] | MIC90 [7] | MIC90 [8] | MIC90 [10] | MIC90 [11] | MIC90 [12] | MIC90 [13] | MIC90 [17] | MIC90 [18] | MIC90 [19] | MIC90 [20]

C[C@@H](O)[C@H]1C(=O)N2C(C(=O)O)=C(S[C@@H]3CN[C@H](C(=O)N(C)C)C3)[C@H](C)[C@H]12 [MEROPENEM]
0.06 µg/mL: MIC50 [2] | MIC50 [3] | MIC50 [4] | MIC50 [5] | MIC50 [8]
1 µg/mL: MIC90 [2] | MIC90 [3] | MIC90 [4] | MIC90 [5] | MIC90 [13] | MIC90 [17] | MIC90 [18] | MIC90 [19] | MIC90 [20]
0.125 µg/mL: MIC50 [6] | MIC90 [7] | MIC90 [8] | MIC90 [9] | MIC50 [10] | MIC50 [11] | MIC50 [12] | MIC90 [37]
≤ 0.015 µg/mL: MIC50 [1] | MIC90 [1] | MIC50 [9] | MIC50 [21] | MIC90 [21] | MIC50 [22] | MIC90 [22]
0.03 µg/mL: MIC50 [7] | MIC50 [37]
0%: Activity [14] | Activity [15] | Activity [16] | Activity [23] | Activity [24] | Activity [25] | Activity [26] | Activity [27] | Activity [28] | Activity [29] | Activity [30] | Activity [31] | Activity [32] | Activity [33] | Activity [34] | Activity [35] | Activity [36]
0.25 µg/mL: MIC90 [6] | MIC90 [10] | MIC90 [11] | MIC90 [12] | MIC50 [13] | MIC50 [17] | MIC50 [18] | MIC50 [19] | MIC50 [20]
